Test [1] addresses Sulfonylurea receptor 1, Kir6.2 (Homo sapiens, UniProt Q09428+Q14654). Put plainly: […] of human KATP (SUR1/Kir6.2) channel expressed in Xenopus oocytes. The test is classed as functional, cell-based, Oocyte. The essentials:
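ATP-sensitive K+ currents were recorded by excised-patch clamp from inside-out macropatches pulled from Xenopus oocytes expressing human SUR1/Kir6.2. Values are means of 3-6 experiments.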

Test [2] concerns the target T1, Sulfonylurea receptor 1, Kir6.2 (Homo sapiens) (UniProt Q14654+Q09428). Kind of test: Percent maximal agonist response of human KATP (SUR1/Kir6.2) channel expressed in Xenopus oocytes at 30 uM. Conditions: Oocyte. The test is classed as functional, cell-based. In outline: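 Inside-out macropatches were excised from Xenopus oocytes expressing human SUR1/Kir6.2, and ATP-sensitive K+ currents were recorded. […] Means of 3-6 experiments.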

The target in test [3] is T1, Sulfonylurea receptor 1, Kir6.2 (Homo sapiens). Put plainly: Percent maximal agonist response of human KATP (SUR1/Kir6.2) channel expressed in Xenopus oocytes. The test is classed as functional, cell-based. Conditions: Oocyte. The essentials: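 ATP-sensitive K+ currents were recorded by excised-patch clamp from inside-out macropatches pulled from Xenopus oocytes expressing human SUR1/Kir6.2. Compounds were tested across a dose range to give dose–response curves. […] Values are means of 3-6 experiments.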

Chain of Sulfonylurea receptor 1, Kir6.2 (Q14654 whole entry): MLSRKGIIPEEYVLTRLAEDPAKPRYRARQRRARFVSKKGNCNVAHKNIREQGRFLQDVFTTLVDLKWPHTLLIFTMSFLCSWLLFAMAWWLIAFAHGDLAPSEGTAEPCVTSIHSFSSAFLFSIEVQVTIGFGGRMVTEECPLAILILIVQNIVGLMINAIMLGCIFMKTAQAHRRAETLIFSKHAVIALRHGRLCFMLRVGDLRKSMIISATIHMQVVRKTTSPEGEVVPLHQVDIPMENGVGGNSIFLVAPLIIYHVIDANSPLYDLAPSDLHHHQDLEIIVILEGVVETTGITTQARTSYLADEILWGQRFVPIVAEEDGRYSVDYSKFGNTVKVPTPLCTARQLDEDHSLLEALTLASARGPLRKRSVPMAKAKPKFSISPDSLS
Chain of Sulfonylurea receptor 1, Kir6.2 (Q09428 whole entry): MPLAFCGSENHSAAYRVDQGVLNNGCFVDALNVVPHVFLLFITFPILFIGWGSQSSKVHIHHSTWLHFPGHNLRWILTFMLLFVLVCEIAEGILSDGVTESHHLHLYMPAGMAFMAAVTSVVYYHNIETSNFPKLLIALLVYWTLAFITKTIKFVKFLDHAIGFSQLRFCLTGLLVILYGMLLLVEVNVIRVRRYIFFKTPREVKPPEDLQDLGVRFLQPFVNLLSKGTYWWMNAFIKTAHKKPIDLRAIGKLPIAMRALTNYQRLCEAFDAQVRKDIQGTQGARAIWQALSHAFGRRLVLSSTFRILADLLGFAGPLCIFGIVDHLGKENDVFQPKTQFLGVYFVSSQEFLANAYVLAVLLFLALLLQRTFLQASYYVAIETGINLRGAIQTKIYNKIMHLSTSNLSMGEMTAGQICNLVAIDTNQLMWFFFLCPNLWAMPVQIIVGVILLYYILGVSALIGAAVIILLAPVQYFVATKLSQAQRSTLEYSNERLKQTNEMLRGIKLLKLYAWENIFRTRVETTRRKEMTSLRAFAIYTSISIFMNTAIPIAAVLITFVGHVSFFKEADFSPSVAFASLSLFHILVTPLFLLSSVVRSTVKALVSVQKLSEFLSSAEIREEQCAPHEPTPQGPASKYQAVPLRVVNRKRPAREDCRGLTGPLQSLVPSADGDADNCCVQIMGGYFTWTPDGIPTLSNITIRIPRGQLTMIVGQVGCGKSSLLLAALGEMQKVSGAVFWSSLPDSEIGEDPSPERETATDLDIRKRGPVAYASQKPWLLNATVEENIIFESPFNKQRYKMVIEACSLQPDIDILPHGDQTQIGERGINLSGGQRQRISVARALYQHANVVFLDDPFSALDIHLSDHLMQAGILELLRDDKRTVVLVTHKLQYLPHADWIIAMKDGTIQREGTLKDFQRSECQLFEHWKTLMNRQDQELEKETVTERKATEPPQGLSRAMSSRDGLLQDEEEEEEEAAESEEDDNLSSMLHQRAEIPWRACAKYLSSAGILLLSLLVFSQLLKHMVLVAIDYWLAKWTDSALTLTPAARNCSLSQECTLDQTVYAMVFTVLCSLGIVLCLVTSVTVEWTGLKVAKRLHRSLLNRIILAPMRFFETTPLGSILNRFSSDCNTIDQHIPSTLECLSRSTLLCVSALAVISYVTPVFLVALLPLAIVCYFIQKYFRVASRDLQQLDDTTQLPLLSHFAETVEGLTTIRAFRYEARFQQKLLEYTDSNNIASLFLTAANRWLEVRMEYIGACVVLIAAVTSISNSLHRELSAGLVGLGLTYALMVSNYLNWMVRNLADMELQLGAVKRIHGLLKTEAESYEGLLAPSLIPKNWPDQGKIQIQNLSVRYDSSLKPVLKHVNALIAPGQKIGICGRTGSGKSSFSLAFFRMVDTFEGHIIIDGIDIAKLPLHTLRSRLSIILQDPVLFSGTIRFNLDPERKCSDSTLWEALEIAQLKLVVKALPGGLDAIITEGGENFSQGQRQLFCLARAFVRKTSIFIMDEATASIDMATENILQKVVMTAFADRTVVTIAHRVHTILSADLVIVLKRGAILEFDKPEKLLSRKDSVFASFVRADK

`O=[N+]([O-])c1c(C(F)(F)F)n[nH]c1-c1ccccc1`: in test [1], the concentration giving a half-maximal response (EC50) (in general, the concentration that produces a half-maximal response) was determined as 30 µM. For the same molecule, in test [2], the Max response worked out at 38%.
In test [3], `CC1=Nc2ccc(Cl)cc2S(=O)(=O)N1` returned a Max response of 100%.
Regarding `O=[N+]([O-])c1c(C(F)(F)F)n[nH]c1-c1ccc(F)cc1F`, in test [3], the Max response amounted to 113%.
With `O=[N+]([O-])c1ccc(-c2cc(C(F)(F)F)[nH]n2)cc1`, in test [1], the concentration giving a half-maximal response (EC50) was above 30 µM. The molecule also came in with a Max response in test [2] of 8%.
The molecule `O=[N+]([O-])c1c(C(F)(F)F)n[nH]c1-c1ccc(C(F)(F)F)cc1C(F)(F)F` yielded an EC50 in test [1] of 0.54 µM. The molecule further showed a Max response in test [3] of 197%.
In the case of `O=[N+]([O-])c1ccc(-c2noc(C(F)(F)F)c2[N+](=O)[O-])cc1`, in test [1], the EC50 was above 30 µM.
Take `O=[N+]([O-])c1c(-c2ccc(F)cc2F)n[nH]c1C(F)(F)F`: the response in test [1] was half-maximal at 1.15 µM (EC50).
In test [1], `O=[N+]([O-])c1ccc(-c2[nH]nc(C(F)(F)F)c2[N+](=O)[O-])cc1` returned an EC50 of 0.7 µM. The same molecule yielded a Max response in test [3] of 94%.
